This passage reports Inhibition and grade results from ChEMBL document CHEMBL1128406, “Effects of tubercidin and its 5'-O-methyl ether on adenosine receptors and mediator release functions in mast cells” (1995).

For assay [1], the system named is CHO-K1-BH4. Nature of the assay: Compound is tested for cytotoxicity in Chinese hamster ovary cells (CHO-K1-BH4) in the presence of S-9 microsome fraction at concentration 37 micro M. The format is functional, Cricetulus griseus. Summed up: (§1)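 CHO-K1-BH4 cells exposed to the test article for 5 h with an S-9 microsome fraction present, then given an overnight compound-free recovery period. Relative cytotoxicity was assessed after recovery.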

Assay [2] deals with CHO-K1-BH4. Nature of the assay: Compound is tested for cytotoxicity in Chinese hamster ovary cells (CHO-K1-BH4) in the presence of S-9 microsome fraction at concentration 3.7 micro M. It counts as functional, Cricetulus griseus. In a few lines: as §1
Another assay is filed under the species Mus musculus. Description: Compound is evaluated for the ability to inhibit the passive cutaneous anaphylaxis (PCA) reaction in mouse in presence of Ag. It counts as functional.
Assay [3] concerns CHO-K1-BH4. Description: Compound is tested for cytotoxicity in Chinese hamster ovary cells (CHO-K1-BH4) in the absence of S-9 microsome fraction at concentration 360 micro M. It counts as functional, Cricetulus griseus. Summed up:
(§2)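 CHO-K1-BH4 cells exposed to the test article for 5 h with no exogenous S-9 microsome fraction, then given an overnight recovery period without compound. Relative cytotoxicity was scored afterwards, following the contract lab's CYT/CHO protocol.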

Assay [4] relates to CHO-K1-BH4. Nature of the assay: Compound is tested for cytotoxicity in Chinese hamster ovary cells (CHO-K1-BH4) in the absence of S-9 microsome fraction at concentration 0.4 micro M. It counts as functional, Cricetulus griseus. In a few lines: as §2
Assay [5] deals with CHO-K1-BH4. Nature of the assay: Compound is tested for cytotoxicity in Chinese hamster ovary cells (CHO-K1-BH4) in the absence of S-9 microsome fraction at concentration 0 micro M. The format is functional, Cricetulus griseus. In a few lines:
as §2

In assay [6] the test system is CHO-K1-BH4. Description: Compound is tested for cytotoxicity in Chinese hamster ovary cells (CHO-K1-BH4) in the absence of S-9 microsome fraction at concentration 3.7 micro M. The format is functional, Cricetulus griseus. In a few lines: as §2
Assay [7] relates to CHO-K1-BH4. Nature of the assay: Compound is tested for cytotoxicity in Chinese hamster ovary cells (CHO-K1-BH4) in the absence of S-9 microsome fraction at concentration 37 micro M. It counts as functional, Cricetulus griseus. In a few lines: as §2
For assay [8], the system named is CHO-K1-BH4. Nature of the assay: Compound is tested for cytotoxicity in Chinese hamster ovary cells (CHO-K1-BH4) in the presence of S-9 microsome fraction at concentration 360 micro M. It counts as functional, Cricetulus griseus. In a few lines:
as §1

The test system of assay [9] is CHO-K1-BH4. Description: Compound is tested for cytotoxicity in Chinese hamster ovary cells (CHO-K1-BH4) in the presence of S-9 microsome fraction at concentration 114 micro M. The format is functional, Cricetulus griseus. In a few lines: as §1
For assay [10], the system named is CHO-K1-BH4. Nature of the assay: Compound is tested for cytotoxicity in Chinese hamster ovary cells (CHO-K1-BH4) in the absence of S-9 microsome fraction at concentration 0.17 micro M. The format is functional, Cricetulus griseus. In a few lines: as §2
Assay [11] concerns CHO-K1-BH4. Nature of the assay: Compound is tested for cytotoxicity in Chinese hamster ovary cells (CHO-K1-BH4) in the presence of S-9 microsome fraction at concentration 1136 micro M. It counts as functional, Cricetulus griseus. Summed up: as §1
Assay [12] deals with CHO-K1-BH4. Nature of the assay: Compound is tested for cytotoxicity in Chinese hamster ovary cells (CHO-K1-BH4) in the absence of S-9 microsome fraction at concentration 1136 micro M. The format is functional, Cricetulus griseus. Summed up: as §2
Assay [13] relates to CHO-K1-BH4. Description: Compound is tested for cytotoxicity in Chinese hamster ovary cells (CHO-K1-BH4) in the presence of S-9 microsome fraction at concentration 1.1 micro M. The format is functional, Cricetulus griseus. Summed up: as §1
In assay [14] the test system is CHO-K1-BH4. Nature of the assay: Compound is tested for cytotoxicity in Chinese hamster ovary cells (CHO-K1-BH4) in the absence of S-9 microsome fraction at concentration 1.1 micro M. It counts as functional, Cricetulus griseus. Summed up:
as §2

Assay [15] has as its system CHO-K1-BH4. Description: Compound is tested for cytotoxicity in Chinese hamster ovary cells (CHO-K1-BH4) in the presence of S-9 microsome fraction at concentration 0.17 micro M. The format is functional, Cricetulus griseus. In a few lines:
as §1

In assay [16] the test system is CHO-K1-BH4. Nature of the assay: Compound is tested for cytotoxicity in Chinese hamster ovary cells (CHO-K1-BH4) in the presence of S-9 microsome fraction at concentration 11 micro M. It counts as functional, Cricetulus griseus. In a few lines: as §1
Assay [17] deals with CHO-K1-BH4. Nature of the assay: Compound is tested for cytotoxicity in Chinese hamster ovary cells (CHO-K1-BH4) in the absence of S-9 microsome fraction at concentration 11 micro M. The format is functional, Cricetulus griseus. In a few lines: as §2
Assay [18] relates to CHO-K1-BH4. Nature of the assay: Compound is tested for cytotoxicity in Chinese hamster ovary cells (CHO-K1-BH4) in the absence of S-9 microsome fraction at concentration 9 micro M. It counts as functional, Cricetulus griseus. In a few lines: (§3)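 CHO-K1-BH4 cells exposed to test article for 5 h, with or without exogenous S-9 microsome fraction, then recovered overnight without compound before relative cytotoxicity was scored.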

The test system of assay [19] is CHO-K1-BH4. Nature of the assay: Compound is tested for cytotoxicity in Chinese hamster ovary cells (CHO-K1-BH4) in the absence of S-9 microsome fraction at concentration 0.1*10e-4 micro M. It counts as functional, Cricetulus griseus. Summed up: as §3
The subject of assay [20] is CHO-K1-BH4. Description: Compound is tested for cytotoxicity in Chinese hamster ovary cells (CHO-K1-BH4) in the presence of S-9 microsome fraction at concentration 1.1*10e-4 micro M. The format is functional, Cricetulus griseus. In a few lines:
as §3

The test system of assay [21] is CHO-K1-BH4. Nature of the assay: Compound is tested for cytotoxicity in Chinese hamster ovary cells (CHO-K1-BH4) in the absence of S-9 microsome fraction at concentration 1.1*10e-4 micro M. It counts as functional, Cricetulus griseus. Summed up:
as §3

The subject of assay [22] is CHO-K1-BH4. Description: Compound is tested for cytotoxicity in Chinese hamster ovary cells (CHO-K1-BH4) in the presence of S-9 microsome fraction at concentration 11.4*10e-4 micro M. It counts as functional, Cricetulus griseus. In a few lines:
as §3

The subject of assay [23] is CHO-K1-BH4. Nature of the assay: Compound is tested for cytotoxicity in Chinese hamster ovary cells (CHO-K1-BH4) in the absence of S-9 microsome fraction at concentration 114*10e-4 micro M. It counts as functional, Cricetulus griseus. Summed up:
as §3

In assay [24] the test system is CHO-K1-BH4. Description: Compound is tested for cytotoxicity in Chinese hamster ovary cells (CHO-K1-BH4) in the presence of S-9 microsome fraction at concentration 114*10e-4 micro M. The format is functional, Cricetulus griseus. In a few lines: as §3
Assay [25] deals with CHO-K1-BH4. Nature of the assay: Compound is tested for cytotoxicity in Chinese hamster ovary cells (CHO-K1-BH4) in the absence of S-9 microsome fraction at concentration 11.4*10e-4 micro M. The format is functional, Cricetulus griseus. Summed up: as §3
For assay [26], the system named is CHO-K1-BH4. Nature of the assay: Compound is tested for cytotoxicity in Chinese hamster ovary cells (CHO-K1-BH4) in the presence of S-9 microsome fraction at concentration 0.1*10e-4 micro M. It counts as functional, Cricetulus griseus. In a few lines: as §3

Turning to `COC[C@H]1OC(n2ccc3c(N)ncnc32)[C@H](O)[C@@H]1O` (stereo partly drawn), the Inhibition – broadly, the drop in the measured response relative to a control, in per cent – with CHO-K1-BH4 [1] was 36%; in the assay with CHO-K1-BH4 [2], 2%; in the assay on CHO-K1-BH4 [3] it was 37%; in the assay on CHO-K1-BH4 [4] it was 0%; with CHO-K1-BH4 [5] it was 0%; with CHO-K1-BH4 [6], 12%. The Inhibition in the assay on CHO-K1-BH4 [7] is 30%; in the assay with CHO-K1-BH4 [8], 99%. The grade in the assay listed under Mus musculus came out at 1.75.

In the case of `Nc1ncnc2c1ncn2[C@@H]1O[C@H](CO)[C@@H](O)[C@H]1O` [ADENOSINE], the Inhibition in the assay on CHO-K1-BH4 [9] worked out at 0%; with CHO-K1-BH4 [10], 0%; with CHO-K1-BH4 [11] it was 7%; in the assay on CHO-K1-BH4 [12], 43%; with CHO-K1-BH4 [13], 8%; with CHO-K1-BH4 [14] it was 22%. The Inhibition in the assay with CHO-K1-BH4 [15] was found to be 0.04%; with CHO-K1-BH4 [16] it was 0%; in the assay with CHO-K1-BH4 [17], 19%.

In the case of `Nc1ncnc2c1ccn2[C@@H]1O[C@H](CO)[C@@H](O)[C@H]1O` [TUBERCIDIN], the Inhibition in the assay with CHO-K1-BH4 [18] turned out to be 11%; in the assay with CHO-K1-BH4 [19], 10%; with CHO-K1-BH4 [20], 9%; in the assay on CHO-K1-BH4 [21] it was 16%; in the assay with CHO-K1-BH4 [22] it was 80%; with CHO-K1-BH4 [23], 100%. Also, the values for the Inhibition with CHO-K1-BH4 [24], in the assay on CHO-K1-BH4 [25] and in the assay on CHO-K1-BH4 [26] were 100%, 92% and 4%, respectively. Moreover, the grade in the assay filed under Mus musculus is reported as 1.17.
